Data on 22 compounds can be found in ChEMBL document CHEMBL1944526, “Diamine and aminoalcohol derivatives active against Trypanosoma brucei” (Bioorg Med Chem Lett, 2012).

Activity calls are given as the source filed them. No cut-off for these calls is given here.

In general, EC50 refers to the concentration at which the effect is half-maximal.

Data set [1] concerns Trypanosoma brucei rhodesiense. Nature of the data set: Antitrypanosomal activity against bloodstream form of Trypanosoma brucei rhodesiense EATRO3 after 72 hrs by alamar blue assay. As to conditions: EATRO3, 72 h. The format is functional, organism-based. The method in brief:
(§1)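 Bloodstream-form parasites were grown in HMI-9 with 20% heat-inactivated FBS at 37 °C and 5% CO2. They were seeded at 2 × 10^3 cells/ml (T. b. rhodesiense EATRO3) or 2 × 10^4 cells/ml (T. b. gambiense ELIANE) and exposed to a compound dilution series for 72 h. Untreated cells with matching DMSO served as controls. Alamar Blue fluorescence was read at ex 550/em 590 nm, and EC50 was derived from it.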

The subject of data set [2] is Trypanosoma brucei gambiense. Nature of the data set: Antitrypanosomal activity against bloodstream form of Trypanosoma brucei gambiense ELIANE after 72 hrs by alamar blue assay. Format: functional, organism-based. The method in brief:
as §1
(In general: Resazurin is reduced to fluorescent resorufin, in cell work by metabolically active cells.)

The nature of data set [3]: Selectivity index, ratio of CC50 for african green monkey Vero cells to EC50 for Trypanosoma brucei rhodesiense EATRO3. As to conditions: read-out: Ratio CC50/EC50. The format is toxicity, cell-based. The method in brief:
(§2)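 Vero cells were grown in DMEM with 10% heat-inactivated FBS and seeded at 5 × 10^4 cells/ml. They were exposed to 4–35 (units as printed unclear) compound concentrations for 72 h at 37 °C and 5% CO2. CC50 came from Alamar Blue fluorescence (ex 550/em 590 nm). SI = CC50 (Vero) / EC50 (parasite, 72 h Alamar Blue assay).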

Data set [4] in a line: Selectivity index, ratio of CC50 for african green monkey Vero cells to EC50 for Trypanosoma brucei gambiense ELIANE. Format: toxicity, cell-based. As to conditions: read-out: Ratio CC50/EC50. The method in brief:
as §2

Data set [5] relates to Trypanosoma brucei rhodesiense. Nature of the data set: Antitrypanosomal activity against bloodstream form of Trypanosoma brucei rhodesiense EATRO3 assessed as alteration of flagellar pocket at […] after 24 hrs by microscopic analysis. The format is functional, organism-based. The method in brief: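 Live bloodstream-form T. b. rhodesiense EATRO3, cultured in HMI-9 with 20% heat-inactivated FBS at 37 °C and 5% CO2, were treated for 24 h. Flagellar pocket morphology was imaged with Nomarski optics and compared against untreated parasites.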

In the case of `N=C(N)c1ccc(OCCCCCOc2ccc(C(=N)N)cc2)cc1`, the EC50 in data set [1] came to 3.7 nM. On the same count and under the same terms, to `CCCCCCCCCCCCCCC(CNCCCCCC)NC(=O)OC(C)(C)C` (racemic) belongs above 2500 nM; to `CCCCCCCCCCCCCCC(CNC(=O)CCC(=O)O)NC(=O)OC(C)(C)C` (racemic), above 2500 nM; to `CCCCCCCCCCC(CO)NCC` (racemic), 1090 nM. For the compound `CCCCCCCCCCCCCCCCC(CO)NCC` (racemic), the figures for the EC50 in data set [1] and in data set [2] were 584 nM and 451 nM, respectively. In addition, the selectivity ratio turned out to be 27.7 in data set [3] and 35.9 in data set [4]. In addition, in data set [5], the outcome was Active. `CCCCCCCCCCCCCCC(O)CNCCCCCC` (racemic) had an EC50 in data set [1] above 2500 nM. For `CCCCCCCCCCCCCCC(O)CNC(C)C` (racemic), the results for the EC50 in data set [1] and in data set [2] were 436 nM and 329 nM, respectively. Also, the results for the selectivity ratio in data set [3] and in data set [4] were 27.1 and 35.8, respectively. For the same compound, in data set [5], the result was Active. Compound `CCCCCCCCCCCCCCC(O)CN(CC)CC` (racemic) had an EC50 in data set [1] of 2000 nM. Besides, the selectivity ratio in data set [3] was determined as 19.9.

Consider `CCCCCCCCCCCCCCC(O)CN1CCN(C)CC1` (racemic), for which the results for the EC50 in data set [1] and in data set [2] were 524 nM and 431 nM, respectively. The selectivity ratio is 23.7 in data set [3] and 28.8 in data set [4]. Further, in data set [5], the outcome was Active. In turn, `CCCCCCCCCCCCCCC(O)CN1CCN(CCCC)CC1` (racemic) gave an EC50 in data set [1] of 1780 nM. On the same count and under the same terms, to `CCCCCCCCCCCCCCC(O)CN1CCOCC1` (racemic) belongs above 2500 nM. On the same count and under the same terms, for `CCCCCCCCCCCCCCC(CO)NCCCC` (racemic) the value was 817 nM. In data set [1], `CCCCCCCCCCCCCCC(CNCC)NC(=O)OC(C)(C)C` (racemic) showed an EC50 of 704 nM. For the same compound, the selectivity ratio in data set [3] was 38.8. As for `CCCCCCCCCCCCCCC(N)CO` (racemic), the EC50 in data set [1] was above 2500 nM.

Compound `CCCCCCCCCCCCCCC(COCc1ccccc1)NC(=O)CCC(=O)O` (racemic) registered an EC50 in data set [1] above 2500 nM.

Regarding `CCCCCCCCCCCCCCC(CO)N(CC)CC` (racemic), in data set [1], the response was half-maximal at 722 nM (EC50).

The compound `CCCCCCCCCCCCCCC(O)CNC1CCCCC1` (racemic) registered an EC50 in data set [1] of 790 nM.

Consider `CCCCCCCCCCCCCCC(CN)NC(=O)OC(C)(C)C` (racemic), for which, in data set [1], the midpoint of the response, the EC50, lay at 961 nM. In data set [3], the selectivity ratio stood at 17.

In the case of `CCCCCCCCCCCCCCC(CO)NCC` (racemic), in data set [1], the response was half-maximal at 1140 nM (EC50). In addition, the selectivity ratio in data set [3] is 39.1. In data set [1], `CCCCCCCCCCCCCCC(N)CNCC(=O)O` (racemic) gave an EC50 above 2500 nM. On the same count and under the same terms, for `CCCCCCCCCCCCCCC(CO)NC(=O)CCCC(=O)O` (racemic) the value was above 2500 nM.

On to `Cc1ccc(C(=O)Nc2ccc(S(=O)(=O)O)c3cc(S(=O)(=O)O)cc(S(=O)(=O)O)c23)cc1NC(=O)c1cccc(NC(=O)Nc2cccc(C(=O)Nc3cc(C(=O)Nc4ccc(S(=O)(=O)O)c5cc(S(=O)(=O)O)cc(S(=O)(=O)O)c45)ccc3C)c2)c1` [SURAMIN], for which the EC50 in data set [1] stood at 185 nM.
